In ChEMBL document CHEMBL1139952, “Cytotoxic Mannich bases of 6-(3-aryl-2-propenoyl)-2(3H)-benzoxazolones” (Eur J Med Chem, 2007):
Active and inactive are the calls of the source. No cut-off for these calls is given here.

Assays:
Assay type in all cases: functional, cell-based
BV-173 [1] = test: Cytotoxicity against human BV173 cells after 72 hrs by MTT assay; settings: BV-173, 72 h
How it was run: (§1)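 Suspension cultures (BV-173 pre-B-cell leukemia or K-562 chronic myeloid leukemia, from DSMZ) kept in log phase in RPMI-1640 with 10% FBS and 2 mM L-glutamine, 37 °C, humidified 5% CO2. Compounds dissolved in DMSO and diluted in RPMI-1640, final DMSO at most 0.5%. Exposure 72 h, MTT-dye reduction read-out. Six wells per concentration, experiments in triplicate, IC50 from concentration-response fits.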

K562 = test: Cytotoxicity against human K562 cells after 72 hrs by MTT assay; settings: K562, 72 h; how it was run: as §1
BV-173 [2] = test: Induction of apoptosis in BV173 cells assessed as DNA fragmentation at 0.25 uM after 24hrs; settings: Homo sapiens, 2.5 uM, in the assay text read “2.5 uM” for “0.25 uM”
How it was run: (§2)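 Apoptosis assay: exponentially growing BV-173 cells, 1 × 10⁶, exposed 24 h to compound or etoposide, with solvent-treated cells as controls. DNA was extracted from the cytosolic fraction and examined for fragmentation as laddering beside a DNA-laddering marker.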

BV-173 [3] = test: Induction of apoptosis in BV173 cells assessed as DNA fragmentation at 2.5 uM after 24hrs; settings: Homo sapiens; how it was run: as §2

Row | SMILES | IC50 (BV-173 [1]) [µM] | IC50 (K562) [µM] | Activity (BV-173 [2]) | Activity (BV-173 [3])
1 | COc1ccccc1N1CCN(Cn2c(=O)oc3cc(C(=O)/C=C/c4ccccc4)ccc32)CC1 | 9.2 | 30.1 | – | –
2 | COc1ccc(/C=C/C(=O)c2ccc3c(c2)oc(=O)n3CN(C)C)cc1 | 17.7 | – | – | –
3 | O=C(/C=C/c1ccccc1)c1ccc2c(c1)oc(=O)n2CN1CCCCC1 | 8.2 | 38.3 | – | –
4 | COc1cc([C@@H]2c3cc4c(cc3[C@@H](O[C@@H]3O[C@@H]5CO[C@@H](C)O[C@H]5[C@H](O)[C@H]3O)[C@H]3COC(=O)[C@H]23)OCO4)cc(OC)c1O [ETOPOSIDE] | 0.9 | 3.1 | Active | –
5 | O=C(/C=C/c1ccccc1)c1ccc2c(c1)oc(=O)n2CN1CCOCC1 | 7.4 | 31.7 | – | –
6 | COc1ccc(/C=C/C(=O)c2ccc3c(c2)oc(=O)n3CN2CCOCC2)cc1 | 4.7 | 22.7 | – | –
7 | COc1ccc(/C=C/C(=O)c2ccc3c(c2)oc(=O)n3CN2CCN(Cc3ccccc3)CC2)cc1 | 6.2 | 24.2 | – | –
8 | COc1ccc(/C=C/C(=O)c2ccc3c(c2)oc(=O)n3CN2CCSCC2)cc1 | 6.1 | 21.2 | – | Active
9 | O=C(/C=C/c1ccccc1)c1ccc2[nH]c(=O)oc2c1 | 18.4 | – | – | –
10 | COc1ccc(/C=C/C(=O)c2ccc3c(c2)oc(=O)n3CN2CCN(c3ccccc3OC)CC2)cc1 | 5.4 | 12.4 | – | Active
11 | O=C(/C=C/c1ccccc1)c1ccc2c(c1)oc(=O)n2CN1CCSCC1 | 7.9 | 42.2 | – | –
12 | O=C(/C=C/c1ccccc1)c1ccc2c(c1)oc(=O)n2CN1CCN(Cc2ccccc2)CC1 | 9.4 | 29.5 | – | –
13 | CN(C)Cn1c(=O)oc2cc(C(=O)/C=C/c3ccccc3)ccc21 | 6.6 | 27.2 | – | –
14 | COc1ccc(/C=C/C(=O)c2ccc3c(c2)oc(=O)n3CN2CCCCC2)cc1 | 15.3 | – | – | –
15 | COc1ccc(/C=C/C(=O)c2ccc3[nH]c(=O)oc3c2)cc1 | 9.2 | – | – | –
